From ChEMBL document CHEMBL1926614, “Substituted thiazoles V. synthesis and antitumor activity of novel thiazolo[2,3-b]quinazoline and pyrido[4,3-d]thiazolo[3,2-a]pyrimidine analogues” (2012)
Activity calls are given as the source filed them. The calls are words filed in the database; no cut-off is given here.

What was measured:
Type in all cases: functional
EKVX = assay: Growth inhibition of human EKVX cells at 10 uM after 48 hrs by coulter counting
Procedure, shortened: (§1)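 Single-dose primary screen across the full NCI 60-cell-line panel. Stocks were made in DMSO and diluted in PBS to a final DMSO below 1%. Cultures at 6 × 10⁴ cells/ml were run in duplicate wells alongside PBS/DMSO vehicle controls at 37 °C in humidified 5% CO₂. Data were expressed as percent growth of treated cells.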

HCC 2998 = assay: Growth inhibition of human HCC2998 cells at 10 uM after 48 hrs by coulter counting; procedure, shortened: as §1
UACC-257 = assay: Growth inhibition of human UACC257 cells at 10 uM after 48 hrs by coulter counting
Procedure, shortened: (§2)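 Single-dose screen in the NCI 60 human tumor cell line panel (nine subpanels). Compounds dissolved in DMSO and diluted in phosphate buffered saline, keeping final DMSO below 1%. Added in duplicate wells to cells at 6 × 10⁴ cells/ml. Controls held PBS and DMSO at matching dilutions. Incubated at 37 °C, humidified, 5% CO₂. Reported as percent growth of treated cells.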

NCI-H226 = assay: Growth inhibition of human NCI-H226 cells at 10 uM after 48 hrs by coulter counting; procedure, shortened: as §1
CCRF-CEM = assay: Growth inhibition of human CCRF-CEM cells at 10 uM after 48 hrs by coulter counting; details: read-out: GI; procedure, shortened: as §1
[1] = Cytotoxicity against human CNS cancer cells after 48 hrs by coulter counting; details: Cancer cell lines
Procedure, shortened: (§3)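 NCI 60-cell-line panel covering nine tumour subpanels, tested over a 5-log dose range. Compounds were dissolved in DMSO and diluted in phosphate-buffered saline to a final DMSO below 1%. Wells held 6 × 10⁴ cells/ml and were run in duplicate. Controls contained PBS and DMSO at matching dilutions. Incubation was at 37 °C in humidified 5% CO₂. GI₅₀, TGI and LC₅₀ were reported.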

HT-29 = assay: Growth inhibition of human HT-29 cells at 10 uM after 48 hrs by coulter counting; procedure, shortened: as §1
[2] = Cytotoxicity against human leukemia cells after 48 hrs by coulter counting; details: Leukemia cell; procedure, shortened: as §3
SK-MEL-5 = assay: Growth inhibition of human SK-MEL-5 cells at 10 uM after 48 hrs by coulter counting; procedure, shortened: as §1
A549 = assay: Growth inhibition of human A549 cells at 10 uM after 48 hrs by coulter counting; procedure, shortened: as §1
MDA-MB-435 = assay: Growth inhibition of human MDA-MB-435 cells at 10 uM after 48 hrs by coulter counting; procedure, shortened: as §1
NCI/ADR-RES = assay: Growth inhibition of human NCI/ADR-RES cells at 10 uM after 48 hrs by coulter counting; details: read-out: GI; procedure, shortened: as §1
SK-MEL-28 = assay: Growth inhibition of human SK-MEL-28 cells at 10 uM after 48 hrs by coulter counting; details: SK-MEL-28, 48 h, read-out: GI; procedure, shortened: as §1
[3] = Cytotoxicity against human renal cancer cells after 48 hrs by coulter counting; details: Cancer cell lines; procedure, shortened: as §3
HOP-62 = assay: Growth inhibition of human HOP62 cells at 10 uM after 48 hrs by coulter counting; procedure, shortened: as §1
ACHN = assay: Growth inhibition of human ACHN cells at 10 uM after 48 hrs by coulter counting; procedure, shortened: as §1
DU-145 = assay: Growth inhibition of human DU145 cells at 10 uM after 48 hrs by coulter counting; procedure, shortened: as §1
SF-539 = assay: Growth inhibition of human SF539 cells at 10 uM after 48 hrs by coulter counting; details: SF-539, 48 h, read-out: GI; procedure, shortened: as §1
NCI-H23 = assay: Growth inhibition of human NCI-H23 cells at 10 uM after 48 hrs by coulter counting; procedure, shortened: as §1
NSCLC = assay: Cytotoxicity against human NSCLC cells after 48 hrs by coulter counting; procedure, shortened: as §3
RPMI-8226 = assay: Growth inhibition of human RPMI8226 cells at 10 uM after 48 hrs by coulter counting; procedure, shortened: as §1
[4] = Growth inhibition of human NCI-322M cells at 10 uM after 48 hrs by coulter counting; details: read-out: GI; procedure, shortened: as §1
KM12 = assay: Growth inhibition of human KM12 cells at 10 uM after 48 hrs by coulter counting; procedure, shortened: as §1
U-251 = assay: Growth inhibition of human U251 cells at 10 uM after 48 hrs by coulter counting; procedure, shortened: as §2
[5] = Cytotoxicity against human breast cancer cells after 48 hrs by coulter counting; details: Cancer cell lines; procedure, shortened: as §3
IGROV-1 = assay: Growth inhibition of human IGROV1 cells at 10 uM after 48 hrs by coulter counting; procedure, shortened: as §1
CAKI-1 = assay: Growth inhibition of human Caki1 cells at 10 uM after 48 hrs by coulter counting; procedure, shortened: as §1
T47D = assay: Growth inhibition of human T47D cells at 10 uM after 48 hrs by coulter counting; details: read-out: GI; procedure, shortened: as §2
LOX IMVI = assay: Growth inhibition of human LOXIMVI cells at 10 uM after 48 hrs by coulter counting; procedure, shortened: as §1
SNB-75 = assay: Growth inhibition of human SNB75 cells at 10 uM after 48 hrs by coulter counting; details: SNB-75, 48 h, read-out: GI; procedure, shortened: as §1
NCI-H522 = assay: Growth inhibition of human NCI-H522 cells at 10 uM after 48 hrs by coulter counting; procedure, shortened: as §1
OVCAR-4 = assay: Growth inhibition of human OVCAR4 cells at 10 uM after 48 hrs by coulter counting; details: OVCAR-4, 48 h, read-out: GI; procedure, shortened: as §1
[6] = Cytotoxicity against human ovarian cancer cells after 48 hrs by coulter counting; details: Cancer cell lines; procedure, shortened: as §3
HCT-116 = assay: Growth inhibition of human HCT116 cells at 10 uM after 48 hrs by coulter counting; procedure, shortened: as §1
NCI-H460 = assay: Growth inhibition of human NCI-H460 cells at 10 uM after 48 hrs by coulter counting; procedure, shortened: as §1
SK-MEL-2 = assay: Growth inhibition of human SK-MEL-2 cells at 10 uM after 48 hrs by coulter counting; procedure, shortened: as §1
UO-31 = assay: Growth inhibition of human UO31 cells at 10 uM after 48 hrs by coulter counting; procedure, shortened: as §2
HL-60(TB) = assay: Growth inhibition of human HL-60(TB) cells at 10 uM after 48 hrs by coulter counting
Procedure, shortened: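 Test compound was dissolved in DMSO and diluted in phosphate-buffered saline to a final DMSO level below 1%. Dilutions were plated in duplicate with cell culture at 6 × 10⁴ cells/ml. Vehicle controls held PBS and DMSO at matching dilutions. Incubation was at 37 °C, humidified, under 5% CO₂. Data were reported as percent growth of treated cells.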

SF-268 = assay: Growth inhibition of human SF268 cells at 10 uM after 48 hrs by coulter counting; details: SF-268, 48 h, read-out: GI; procedure, shortened: as §1
SR = assay: Growth inhibition of human SR cells at 10 uM after 48 hrs by coulter counting; procedure, shortened: as §2
BT-549 = assay: Growth inhibition of human BT549 cells at 10 uM after 48 hrs by coulter counting; procedure, shortened: as §1
[7] = Cytotoxicity against human prostate cancer cells after 48 hrs by coulter counting; details: Cancer cell lines; procedure, shortened: as §3
UACC-62 = assay: Growth inhibition of human UACC62 cells at 10 uM after 48 hrs by coulter counting; procedure, shortened: as §2
SNB-19 = assay: Growth inhibition of human SNB19 cells at 10 uM after 48 hrs by coulter counting; details: SNB-19, 48 h, read-out: GI; procedure, shortened: as §1
A498 = assay: Growth inhibition of human A498 cells at 10 uM after 48 hrs by coulter counting; procedure, shortened: as §1
M14 = assay: Growth inhibition of human M14 cells at 10 uM after 48 hrs by coulter counting; procedure, shortened: as §1
SF-295 = assay: Growth inhibition of human SF295 cells at 10 uM after 48 hrs by coulter counting; procedure, shortened: as §1
K562 = assay: Growth inhibition of human K562 cells at 10 uM after 48 hrs by coulter counting; procedure, shortened: as §1
MCF7 = assay: Growth inhibition of human MCF7 cells at 10 uM after 48 hrs by coulter counting; details: MCF7, 48 h, read-out: GI; procedure, shortened: as §1
MOLT-4 = assay: Growth inhibition of human MOLT4 cells at 10 uM after 48 hrs by coulter counting; procedure, shortened: as §1
[8] = Cytotoxicity against human colon cancer cells after 48 hrs by coulter counting; details: Cancer cell lines; procedure, shortened: as §3
[9] = read-out: LC50 (the source's name)

COc1cc(/C=C2\CCCC3=C2N=C2SC=CN2C3c2cc(OC)c(OC)c(OC)c2)cc(OC)c1OC (stereo not given)
growth inhibition (GI) (EKVX): Active | growth inhibition (GI) (HCC 2998): Active | growth inhibition (GI) (UACC-257): Active | growth inhibition (GI) (NCI-H226): Active | inhibition of growth at 10 µM (CCRF-CEM): 94.1% | GI50 [1]: 47.8 µM | LC50 [1]: > 100 µM | TGI [1]: > 100 µM | growth inhibition (GI) (HT-29): Active | GI50 [2]: 2000 nM | TGI [2]: > 100 µM | CC50 [2, 9]: > 100 µM | growth inhibition (GI) (SK-MEL-5): Active | growth inhibition (GI) (A549): Active | growth inhibition (GI) (MDA-MB-435): Active | inhibition of growth at 10 µM (NCI/ADR-RES): 90.5% | inhibition of growth at 10 µM (SK-MEL-28): 89.7% | GI50 [3]: 1800 nM | LC50 (concentration giving 50% net cell kill) [3]: > 100 µM | TGI [3]: > 100 µM | growth inhibition (GI) (HOP-62): Active | growth inhibition (GI) (ACHN): Active | growth inhibition (GI) (DU-145): Active | inhibition of growth at 10 µM (SF-539): 91.3% | growth inhibition (GI) (NCI-H23): Active | GI50 (NSCLC): 2300 nM | TGI (NSCLC): > 100 µM | CC50 (NSCLC; [9]): > 100 µM | growth inhibition (GI) (RPMI-8226): Active | inhibition of growth at 10 µM [4]: 99.5% | growth inhibition (GI) (KM12): Active | growth inhibition (GI) (U-251): Active | GI50 [5]: 2200 nM | TGI [5]: > 100 µM | CC50 [5, 9]: > 100 µM | growth inhibition (GI) (IGROV-1): Active | growth inhibition (GI) (CAKI-1): Active | inhibition of growth at 10 µM (T47D): 69% | growth inhibition (GI) (LOX IMVI): Active | inhibition of growth at 10 µM (SNB-75): 65% | growth inhibition (GI) (NCI-H522): Active | inhibition of growth at 10 µM (OVCAR-4): 79.5% | GI50 [6]: 1900 nM | TGI [6]: > 100 µM | CC50 [6, 9]: > 100 µM | growth inhibition (GI) (HCT-116): Active | growth inhibition (GI) (NCI-H460): Active | growth inhibition (GI) (SK-MEL-2): Active | growth inhibition (GI) (UO-31): Active | growth inhibition (GI) (HL-60(TB)): Active | inhibition of growth at 10 µM (SF-268): 95% | growth inhibition (GI) (SR): Active | growth inhibition (GI) (BT-549): Active | GI50 [7]: 2000 nM | LC50 (concentration killing 50% of cells) [7]: > 100 µM | TGI [7]: > 100 µM | growth inhibition (GI) (UACC-62): Active | inhibition of growth at 10 µM (SNB-19): 79% | growth inhibition (GI) (A498): Active | growth inhibition (GI) (M14): Active | growth inhibition (GI) (SF-295): Active | growth inhibition (GI) (K562): Active | inhibition of growth at 10 µM (MCF7): 76% | growth inhibition (GI) (MOLT-4): Active | GI50 [8]: 1600 nM
